This is a sample that favours compounds with a hit; in the whole collection about 1.7% have one here.
SUMO1-SIM PPI = modulators of SUMO1 protein-protein interactions, primary screen, biochemical, uHTS. SUMO1 binding to a labelled peptide, TR-FRET, 1 h. 360,000 compounds, 0.33% hits. inhibition, % at 20 µM. Small ubiquitin-related modifier 1 (Homo sapiens), P63165; in the data active means inhibition above about 37%
STEP block = STEP phosphatase inhibitors, primary screen, biochemical, fluorescence intensity, uHTS | Tyrosine-protein phosphatase non-receptor type 5 (Homo sapiens), P54829 | recombinant STEP, OMFP fluorogenic substrate | inhibition, % at 20 µM | 360,000 compounds, 0.25% hits;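 active means inhibition at 20 µM, scaled per plate between control wells, above about 37%, limit read from the data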
Target sequence (P54829 whole entry, looked up): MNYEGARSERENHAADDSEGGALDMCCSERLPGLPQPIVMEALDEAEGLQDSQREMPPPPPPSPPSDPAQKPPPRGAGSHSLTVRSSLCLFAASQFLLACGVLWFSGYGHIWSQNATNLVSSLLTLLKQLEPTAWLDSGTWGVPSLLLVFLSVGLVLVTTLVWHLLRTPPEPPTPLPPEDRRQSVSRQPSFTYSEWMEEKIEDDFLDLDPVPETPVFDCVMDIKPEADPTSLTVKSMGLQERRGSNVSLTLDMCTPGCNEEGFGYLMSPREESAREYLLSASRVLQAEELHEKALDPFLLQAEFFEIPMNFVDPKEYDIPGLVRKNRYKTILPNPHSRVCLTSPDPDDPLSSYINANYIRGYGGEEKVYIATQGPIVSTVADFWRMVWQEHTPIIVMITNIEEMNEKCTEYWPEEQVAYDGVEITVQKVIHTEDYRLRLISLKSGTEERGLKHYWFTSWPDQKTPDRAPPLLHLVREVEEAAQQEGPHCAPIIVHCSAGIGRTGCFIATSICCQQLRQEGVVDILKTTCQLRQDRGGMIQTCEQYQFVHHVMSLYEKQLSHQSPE
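Material: STEP (striatal-enriched tyrosine phosphatase) enzyme, cell-free; Compound dosing: 20 µM single dose in 1% DMSO; Technique: fluorescence read at 480 nm ex / 540 nm em; Times: reaction 20 min, ambient temperature; Medium: 50 mM Bis-Tris pH 6.0 with 2.5 mM DTT and 0.005% Tween 20; Also added: OMFP at 25 µM.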
Pemphigus Ab inh = inhibitors of pemphigus antibody binding to DSG3, primary screen, biochemical, bead-based, flow cytometry, scFv-GFP; DSG3-coupled beads, scFv-anti-DSG3-GFP binding; hits give low values; binding (percent of control), % at 10 µM; 310,000 compounds, 0.48% hits;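 active means binding more than 3 SD below its plate's average and above zero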;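 further: hits lower antibody fragment binding to DSG3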
LMPTP block = LMPTP phosphatase inhibitors, primary screen, biochemical, fluorescence intensity, uHTS; Low molecular weight phosphotyrosine protein phosphatase (Homo sapiens), P24666; recombinant LMPTP-A, OMFP fluorogenic substrate; inhibition, % at 20 µM; 360,000 compounds, 0.22% hits; AID 651560, 2012;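 active means compounds that cut the enzyme signal by at least half of the control window in the single-dose screen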
Target sequence (P24666 whole entry, looked up): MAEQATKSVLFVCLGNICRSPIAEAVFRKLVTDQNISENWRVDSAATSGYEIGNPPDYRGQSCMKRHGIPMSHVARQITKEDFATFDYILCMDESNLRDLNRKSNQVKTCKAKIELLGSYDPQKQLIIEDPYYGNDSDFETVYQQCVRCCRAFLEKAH
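Material: LMPTP-A; amount: 0.625 nM enzyme; doses: single 20 µM dose; times: reaction 50 min, room temperature, dark; technique: fluorescence intensity of OMFP turnover product; benchmarks: no-enzyme and uninhibited controls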
Scp-1 inhibitor = Scp-1 phosphatase inhibitors, primary screen, biochemical, colorimetric, uHTS; Carboxy-terminal domain RNA polymerase II polypeptide A small phosphatase 1 (Homo …; Recombinant Scp1, phosphopeptide, malachite green phosphate absorbance; inhibition, % at 20 µM; 340,000 compounds, 0.88% hits; AID 493091, 2011;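 active means inhibition above about 50% at 20 µM, limit read from the data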
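System: SCP-1 catalytic domain; Reagent: Phospho 17-mer peptide substrate; Doses: one concentration, 20 µM, with 1.0% DMSO; Incubation: 45 min room-temperature reaction, 5 min colour, 30 min stabiliser; Signal: Phosphate-binding colour reagent, absorbance read at 630 nm.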
Of the large screens only hits and unclear results are named; the others gave an inactive call.

CC(=O)Nc1ccc(NC(=O)CSc2nnc(-c3ccc4c(c3)OCO4)o2)cc1	Pemphigus Ab inh -14.9
O=S(=O)(NCc1csc(-c2cccnc2)n1)c1ccc(Br)cc1	none
O=[N+]([O-])c1ccc2cn[nH]c2c1	Pemphigus Ab inh 43
COCCN(Cc1ccc(C)cc1)C(=O)[C@H]1O[C@@H](n2cnc3c(N)ncnc32)[C@H](O)[C@@H]1O	none (no result: Pemphigus Ab inh, Scp-1 inhibitor)
O=C1OCCN1C(=O)[C@H]1[C@H](c2ccccc2)C(c2ccccc2)=NN1c1ccc(Br)cc1	none
COc1cc(OC)cc(C(=O)Nc2ccc(N3CCN(C(=O)c4cccs4)CC3)cc2)c1	SUMO1-SIM PPI 42.3
Cc1cc(C(=O)Nc2cccc(O)c2)c(C)o1	SUMO1-SIM PPI 37
Cc1cccc(C(=O)O/N=C(/c2ccccc2)c2ccncc2)c1	SUMO1-SIM PPI 40
CN(C)CCN(Cc1ccccc1)C(=O)c1[nH]c(C(F)(F)F)nc1-c1ccccc1	none (no result: Pemphigus Ab inh, Scp-1 inhibitor)
C/C=C/Cn1c(SCc2ccc(C)cc2)nc2c1c(=O)[nH]c(=O)n2C	Pemphigus Ab inh 70.8
COc1ccc(C2=NOC(CNC(N)=S)C2)cc1 (stereo not given)	none
Cc1nc(NS(=O)(=O)c2ccccc2)sc1NC(=O)Nc1ccccc1	Pemphigus Ab inh 28.4
CCOC(=O)N1CCN(c2c(NCCOC)c(=O)c2=O)CC1	none
Cc1ccc(NS(=O)(=O)c2cccc3nsnc23)cc1	none
Cc1ccc(NC(=O)CSc2nc3sc(C)cc3c(=O)n2C)cc1	none (no result: Pemphigus Ab inh)
COCC(C)OC(=O)c1c(N)n(CC(C)C)c2nc3ccccc3nc12 (stereo not given)	SUMO1-SIM PPI 41
CCNc1ccc(S(=O)(=O)N(C)C)cc1[N+](=O)[O-]	Scp-1 inhibitor 59
COc1cccc(C(C)(O)c2nc(-c3csc4ccccc34)cs2)c1 (stereo not given)	none (no result: Pemphigus Ab inh, Scp-1 inhibitor)
CCOC(=O)C1(C)CCCCCN1C(=O)c1ccc(C(F)(F)F)nc1C (stereo not given)	none (no result: Pemphigus Ab inh, Scp-1 inhibitor)
CCOC(=O)c1cnc2c(N=Nc3ccccc3)c(N)nn2c1N	none
COc1ccccc1-c1noc(CCC(=O)NC2CCCC2)n1	none
O=C(CSC(=S)N1CCCCC1)Nc1nc(-c2ccccc2)c(-c2ccccc2)o1	SUMO1-SIM PPI 50.5
Cc1ccc(C2(C)NC(=O)N(CC(=O)c3ccc(Cl)s3)C2=O)cc1 (stereo not given)	none
COc1ccc(NCC(=O)N/N=C2\CCc3ccccc32)cc1	Pemphigus Ab inh 106
CCCC(=O)Nc1ccc(OCC(=O)OC)cc1	none
O=c1[nH]c(=S)[nH]c2c1C(c1ccc(Br)cc1)c1c([nH]c(=S)[nH]c1=O)O2	SUMO1-SIM PPI 115, STEP block 92, LMPTP block 68, Scp-1 inhibitor 97
Cc1ccc([C@H]2N[C@]3(CCCN(Cc4ccc(Br)cc4)C3=O)[C@H]3C(=O)N(C)C(=O)[C@@H]23)cc1	none (no result: Pemphigus Ab inh, Scp-1 inhibitor)
CC(C)CCNc1ncnc2c1nnn2Cc1ccccc1Cl	Pemphigus Ab inh 84
O=C(COc1ccc(/C=N/NC(=O)c2cc3ccccc3o2)cc1Cl)Nc1ccccc1	STEP block 54, Scp-1 inhibitor 80
Oc1ccc(N=Cc2ccc(OCc3ccccc3)cc2)cc1	SUMO1-SIM PPI 63
O=C(COc1ccc(Cl)cc1)NCCNc1ccc([N+](=O)[O-])cc1	Pemphigus Ab inh 71.5
CCn1c(CC(=O)Nc2ccccc2Cl)nnc1SCC(=O)NC1CCCC1	Pemphigus Ab inh 86
O=C(NCCCNC(=O)c1cnccn1)c1ccc(Cl)cc1	none
COc1ccc(-n2nc3c(N4CCC(C(=O)NCc5ccco5)CC4)nnc(C)c3c2C)cc1	LMPTP block 53
O=Nc1c2cc(-c3ccccc3)[nH]nc-2c2ccccc12	Scp-1 inhibitor 62
Cc1ccc(C(=O)NN2C(=O)C3C(C2=O)C2C=CC3C23CC3)cc1 (stereo not given)	SUMO1-SIM PPI 60
O=C(Nc1ccc(F)cc1)c1ccc(NC(=O)C2CCCO2)cc1 (stereo not given)	none
COc1ccc(Cc2c3cc(OC)c(OC)cc3cc[n+]2C)cc1OC	Scp-1 inhibitor 101
O=C(Oc1ccc(OC(=O)N2CCCCC2)cc1)c1ccccc1	Pemphigus Ab inh 67.5
O=C(CNc1ccc(F)cc1)N/N=C1\CCc2ccccc21	none
COc1ccc(N(C)C(=O)CCC(=O)Nc2ccc3nc(N4CCOCC4)cc(C)c3c2)c(OC)c1	Pemphigus Ab inh 89.4
N#C/C(C(=O)NCCc1ccccc1)=C1/N=C(NC(=O)c2cccs2)c2ccccc21	SUMO1-SIM PPI 48
O=[N+]([O-])c1ccc(O)c(/C=N/NC(=S)Nc2ccc(Cl)cc2Cl)c1	none
C/C(=N/NC(=O)c1cc(-c2cccc([N+](=O)[O-])c2)n[nH]1)c1cccc(O)c1	Pemphigus Ab inh 75
CCN(CC)S(=O)(=O)c1cc(NC(=O)Cn2ncc(Cl)c(Cl)c2=O)ccc1C	Scp-1 inhibitor 89
OC1CCN(Cc2nc(Cc3ccccc3Cl)no2)CC1	SUMO1-SIM PPI 45
CC1=C(C(=O)O)N2C(=O)C(NC(=O)c3ccccc3Cl)C2SC1 (stereo not given)	none
Cc1c(Cl)cccc1NC(=S)N1CCN(c2ccc([N+](=O)[O-])cn2)CC1	Pemphigus Ab inh 90
O=c1c2c3c(sc2n(CCN2CCCC2)c(=O)n1Cc1ccco1)CCCCC3	none
COc1cccc(N2[C@@H](CC(C)=O)c3ccccc3S2(=O)=O)c1	none
O=C(Cn1c2ccccc2c(=O)c2ccccc21)N/N=C/c1ccc(N2CCCC2)c([N+](=O)[O-])c1	none
COc1ccc(NC(=O)c2c[nH]n3c(=O)cc(C4CCN(C(=O)OC(C)(C)C)CC4)nc23)cc1Cl	none
COc1ccc(NC(=O)c2ccc(-c3ccc([N+](=O)[O-])cc3)o2)cc1OC	none
O=S1(=O)C=C(SCc2ccc(Cl)c(Cl)c2)Nc2ccccc21	none (no result: Pemphigus Ab inh)
O=C(Oc1cccc(C(=S)N2CCOCC2)c1)c1ccccc1	Pemphigus Ab inh -24.4
O=C(CSc1nnc(Nc2ccccc2)s1)NCc1ccco1	none
Cn1cc(P(=S)(N2CCOCC2)N2CCOCC2)cc1P(=O)(N1CCOCC1)N1CCOCC1	none
O=C(Nc1ccc2c(c1)OCCO2)C(CCc1ccccc1)N1CCC(Cc2ccccc2)CC1 (stereo not given)	none (no result: Pemphigus Ab inh, Scp-1 inhibitor)
COC(=O)c1ccc2nc(-c3ccc(C)cc3)c(Cc3cccc(Cl)c3)n2c1	none (no result: STEP block, Pemphigus Ab inh, Scp-1 inhibitor)
